In ChEMBL document CHEMBL1159071, “Discovery of 4-(5-methyloxazolo[4,5-b]pyridin-2-yl)-1,4-diazabicyclo[3.2.2]nonane (CP-810,123), a novel alpha 7 nicotinic acetylcholine receptor agonist for the treatment of cognitive disorders in schizophrenia: synthesis, SAR development, and in vivo efficacy in cognition models” (J Med Chem, 2010):
pEC50, pIC50, pKi: −log10 of the molar value. Activity calls are given as the source filed them. No cut-off for these calls is given here.

Columns and labels:
[1] = Oral bioavailability in rat; type: ADME, organism-based; details: in vivo
[2] = target: T1, 5-hydroxytryptamine receptor 3A (Homo sapiens, UniProt P46098); assay: […] at human 5HT3 receptor expressed in human skin epithelial cells assessed as stimulation of calcium flux by FLIPR assay; type: functional, cell-based, Epithelial cell
T1 sequence (P46098 whole entry): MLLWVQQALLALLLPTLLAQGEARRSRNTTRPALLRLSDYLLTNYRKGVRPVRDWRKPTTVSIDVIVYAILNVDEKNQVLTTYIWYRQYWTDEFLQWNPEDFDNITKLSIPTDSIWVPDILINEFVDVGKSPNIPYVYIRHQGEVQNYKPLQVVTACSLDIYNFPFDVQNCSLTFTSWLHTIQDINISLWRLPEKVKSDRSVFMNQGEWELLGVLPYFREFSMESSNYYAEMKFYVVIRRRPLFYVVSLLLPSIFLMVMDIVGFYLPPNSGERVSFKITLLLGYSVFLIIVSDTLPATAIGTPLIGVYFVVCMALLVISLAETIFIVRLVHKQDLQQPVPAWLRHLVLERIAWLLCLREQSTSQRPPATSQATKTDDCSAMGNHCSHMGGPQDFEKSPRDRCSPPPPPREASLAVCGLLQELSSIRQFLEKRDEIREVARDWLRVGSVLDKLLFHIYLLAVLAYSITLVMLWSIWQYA
Summary of the method: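 Human 5-HT3A stably in human skin epithelial cells, plated 15 000 cells/well 2 days ahead; loaded 1 h at 37 °C with Fluo-4 (8 μM final), washed into HBSS with 20 mM Tris-HEPES, 1 μM atropine, 4 mM Ca2+, pH 7.4. Compound added 2 min, then 5-HT challenge (250 nM final) 2 min; FLIPR calcium read.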

[3] = target: Neuronal acetylcholine receptor subunit alpha-7 (Homo sapiens, UniProt P36544); assay: Displacement of [125I]BTX from human alpha7 nicotinic acetylcholine receptor expressed in IMR32 cells; type: cell-based, IMR-32
Sequence of Neuronal acetylcholine receptor subunit alpha-7 (P36544 whole entry): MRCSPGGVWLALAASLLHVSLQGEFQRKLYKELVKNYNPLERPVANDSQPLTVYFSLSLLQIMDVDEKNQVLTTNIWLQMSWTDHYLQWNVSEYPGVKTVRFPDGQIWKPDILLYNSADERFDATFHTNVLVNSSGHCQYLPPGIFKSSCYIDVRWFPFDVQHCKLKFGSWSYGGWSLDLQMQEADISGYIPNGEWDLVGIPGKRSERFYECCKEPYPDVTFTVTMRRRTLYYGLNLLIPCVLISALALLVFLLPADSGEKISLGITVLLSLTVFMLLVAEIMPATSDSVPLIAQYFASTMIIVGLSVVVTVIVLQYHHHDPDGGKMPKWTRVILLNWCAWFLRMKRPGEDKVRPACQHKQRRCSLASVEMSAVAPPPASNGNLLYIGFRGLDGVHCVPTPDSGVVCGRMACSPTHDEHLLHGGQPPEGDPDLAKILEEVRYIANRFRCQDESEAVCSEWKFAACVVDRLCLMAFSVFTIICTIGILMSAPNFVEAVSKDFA
Summary of the method: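 Human α7 nAChR in IMR-32 cells, [125I]BTX radioligand. Six-point concentration-response curve, run in triplicate and averaged.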

Rattus norvegicus [4] = assay: Cognitive enhancement in Sprague-Dawley rat assessed as reversal of amphetamine-induced auditory sensory gating deficit at 1 mg/kg, sc; type: functional, organism-based; set-up: dose 1 mg/kg
Summary of the method: (§1)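 Male Sprague-Dawley rats (250-300 g) under chloral hydrate (400 mg/kg ip), femoral vein cannulated. CA3 hippocampal field potential recorded; auditory-evoked responses averaged over 50 stimulus pairs at 10 s interstimulus interval. Gating disrupted by d-amphetamine 1 mg/kg iv; compound sc. Read-out is reversal of the amphetamine deficit; PBS vehicle; two-tailed paired t-test.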

Rattus norvegicus [5] = assay: Cognitive enhancement in Sprague-Dawley rat assessed as augmentation of amphetamine-induced hippocampal theta oscillation at 1 mg/kg, sc; type: functional, organism-based; set-up: dose 1 mg/kg; details: Hippocampus
[6] = target: Neuronal acetylcholine receptor subunit alpha-7 (Rattus norvegicus) (UniProt Q05941); assay: Ex vivo receptor binding at alpha7 nicotinic acetylcholine receptor in rat hippocampal brain after 30 mins by [125I]alpha-bungarotoxin binding assay; type: tissue-based; details: Hippocampus
Sequence of Neuronal acetylcholine receptor subunit alpha-7 (Rattus norvegicus) (Q05941 whole entry): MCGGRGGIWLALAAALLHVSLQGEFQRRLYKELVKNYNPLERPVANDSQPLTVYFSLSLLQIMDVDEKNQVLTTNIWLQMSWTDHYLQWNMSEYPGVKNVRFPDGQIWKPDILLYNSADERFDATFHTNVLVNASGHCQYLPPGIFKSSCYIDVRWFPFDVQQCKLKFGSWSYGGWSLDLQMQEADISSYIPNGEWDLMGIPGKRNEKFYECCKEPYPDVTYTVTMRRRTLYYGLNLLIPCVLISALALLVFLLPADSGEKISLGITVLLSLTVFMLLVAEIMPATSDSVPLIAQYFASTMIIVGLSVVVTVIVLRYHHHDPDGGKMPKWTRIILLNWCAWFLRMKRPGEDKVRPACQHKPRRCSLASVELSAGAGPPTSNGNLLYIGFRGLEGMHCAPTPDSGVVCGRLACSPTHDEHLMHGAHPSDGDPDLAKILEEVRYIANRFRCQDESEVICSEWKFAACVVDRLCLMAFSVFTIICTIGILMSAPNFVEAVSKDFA
Summary of the method: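 Rats dosed sc with compound or vehicle, 3 per dose group; hippocampus taken 30 min later and homogenized in HEPES buffer pH 7.5. Homogenate incubated 2 h at 37 °C with 0.4 nM [125I]α-bungarotoxin. Nonspecific binding with 1 μM methyllycaconitine; filtration onto GF/B. Occupancy-versus-dose ED50 derived.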

[7] = target: T2, Muscarinic acetylcholine receptor M1 (Homo sapiens, UniProt P11229); assay: Inhibition of muscarinic M1 receptor
T2 sequence (P11229 whole entry): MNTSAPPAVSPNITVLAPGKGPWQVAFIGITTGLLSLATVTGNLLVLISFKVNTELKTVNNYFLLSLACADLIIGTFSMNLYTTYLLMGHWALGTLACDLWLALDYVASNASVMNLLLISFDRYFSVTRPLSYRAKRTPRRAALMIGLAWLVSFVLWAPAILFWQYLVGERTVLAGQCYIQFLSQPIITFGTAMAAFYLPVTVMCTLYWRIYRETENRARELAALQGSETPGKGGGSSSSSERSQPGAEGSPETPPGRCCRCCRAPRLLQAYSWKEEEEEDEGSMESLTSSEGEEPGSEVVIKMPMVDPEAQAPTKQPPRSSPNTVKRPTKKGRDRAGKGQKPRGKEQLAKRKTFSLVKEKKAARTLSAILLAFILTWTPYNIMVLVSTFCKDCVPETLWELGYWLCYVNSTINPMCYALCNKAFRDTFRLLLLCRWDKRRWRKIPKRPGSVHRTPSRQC

[8] = Agonist activity at human alpha7 nAChR/mouse 5HT3 chimeric receptor expressed in SH-EP1 cells assessed as increase in intracellular calcium level; type: functional, cell-based
Summary of the method: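 α7-5HT3 chimera stably in SH-EP1 cells grown to confluence; loaded with Calcium Green 1 AM (2 μM final) 60 min at 37 °C. Compound added directly; calcium rise read by FLIPR (excitation 488 nm, emission >525 nm).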

[9] = Ratio of drug level in brain to plasma of rat at 1 mg/kg, sc after 40 mins; details: brain and plasma
[10] = target: Neuronal acetylcholine receptor; alpha4/beta2 (Rattus norvegicus, UniProt P09483+P12390); assay: Displacement of [3H]nicotine from alpha4beta2 nAChR in rat brain homogenate; type: tissue-based
Sequence of Neuronal acetylcholine receptor; alpha4/beta2 (P09483 whole entry): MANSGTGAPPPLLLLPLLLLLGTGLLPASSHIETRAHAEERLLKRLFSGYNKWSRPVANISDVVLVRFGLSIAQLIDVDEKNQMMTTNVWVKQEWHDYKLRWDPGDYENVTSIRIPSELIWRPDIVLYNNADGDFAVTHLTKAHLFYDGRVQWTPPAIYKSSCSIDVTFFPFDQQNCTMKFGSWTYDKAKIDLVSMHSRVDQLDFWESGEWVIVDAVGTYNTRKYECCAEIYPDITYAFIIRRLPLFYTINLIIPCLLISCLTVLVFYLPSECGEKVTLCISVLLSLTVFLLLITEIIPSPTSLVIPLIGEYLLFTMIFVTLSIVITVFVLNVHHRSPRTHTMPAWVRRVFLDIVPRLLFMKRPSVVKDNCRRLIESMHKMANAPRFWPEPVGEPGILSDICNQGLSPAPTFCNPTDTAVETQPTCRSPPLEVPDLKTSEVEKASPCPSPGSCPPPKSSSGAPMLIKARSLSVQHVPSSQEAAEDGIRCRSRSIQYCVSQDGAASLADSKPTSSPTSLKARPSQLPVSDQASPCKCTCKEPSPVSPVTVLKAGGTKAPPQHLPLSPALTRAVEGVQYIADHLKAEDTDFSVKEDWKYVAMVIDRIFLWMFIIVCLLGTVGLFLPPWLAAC
Sequence of Neuronal acetylcholine receptor; alpha4/beta2 (P12390 whole entry): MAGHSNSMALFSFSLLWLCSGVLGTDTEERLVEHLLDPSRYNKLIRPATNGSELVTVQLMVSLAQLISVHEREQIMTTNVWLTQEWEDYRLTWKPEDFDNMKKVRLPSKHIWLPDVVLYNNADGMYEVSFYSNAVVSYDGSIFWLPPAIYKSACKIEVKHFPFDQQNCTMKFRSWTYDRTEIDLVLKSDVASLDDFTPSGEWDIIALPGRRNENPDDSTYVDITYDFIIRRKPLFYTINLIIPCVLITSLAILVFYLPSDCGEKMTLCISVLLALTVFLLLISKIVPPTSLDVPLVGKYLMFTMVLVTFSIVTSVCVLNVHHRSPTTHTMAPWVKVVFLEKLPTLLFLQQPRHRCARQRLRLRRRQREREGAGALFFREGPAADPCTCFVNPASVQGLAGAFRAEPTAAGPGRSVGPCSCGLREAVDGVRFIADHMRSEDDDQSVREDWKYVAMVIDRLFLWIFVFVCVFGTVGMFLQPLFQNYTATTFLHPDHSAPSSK
Summary of the method: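 Rat brain homogenate membranes; [3H]nicotine used as radioligand. Ki taken as the average of a six-point dose-response curve run in triplicate.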

Rattus norvegicus [11] = assay: Cognitive enhancement in Sprague-Dawley rat assessed as improvement of scopolamine-impaired performance at 1 mg/kg, sc administered 30 mins before scopolamine challenge by novel object recognition assay; type: functional, organism-based; set-up: dose 1 mg/kg
Summary of the method: (§2)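 Rats habituated to the arena 3 min on day 1. Next day, 10-15 per group dosed sc with vehicle or compound, then 30 min later vehicle or (-)-scopolamine 0.2 mg/kg sc. After 30 min more, two identical objects shown 3 min; 2.5 h later one novel and one familiar object for 3 min. Exploration time per object, mean ± SEM.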

[12] = Aqueous solubility of the compound; type: physicochemical; details: buffer
Rattus norvegicus [13] = assay: Cognitive enhancement in Sprague-Dawley rat assessed as reversal of amphetamine-induced auditory sensory gating deficit at 0.1 mg/kg, sc; type: functional, organism-based; set-up: dose 0.1 mg/kg; summary of the method: as §1
Rattus norvegicus [14] = assay: Cognitive enhancement in Sprague-Dawley rat assessed as improvement of scopolamine-impaired performance at 0.32 mg/kg, sc administered 30 mins before scopolamine challenge by novel object recognition assay; type: functional, organism-based; set-up: dose 0.32 mg/kg; summary of the method: as §2

Structure (SMILES): Cc1ccc2oc(N3CCN4CCC3CC4)nc2n1
- bioavailability [1]: 73%
- pIC50 [2]: 8.30
- pKi [3]: 7.79
- Activity (Rattus norvegicus [4]): Active
- Activity (Rattus norvegicus [5]): Active
- ED50 [6]: 0.34 mg/kg
- pKi [7]: 4.85
- pEC50 [8]: 6.61
- Kp at 40 min [9]: 1.5
- pKi [10]: 5.87
- Activity (Rattus norvegicus [11]): Active
- solubility [12]: > 2400 µg/mL
- Activity (Rattus norvegicus [13]): Active
- Activity (Rattus norvegicus [14]): Active
